Measured values reported in ChEMBL document CHEMBL1156183, “Identification of very potent inhibitor of human aminopeptidase N (CD13)” (Bioorg Med Chem Lett, 2010).
Values belong to the molecule of their own block, whether it stands above or below them.

What was measured:
[1] = target: T1, Aminopeptidase N (Rattus norvegicus) (UniProt P15684); test: Inhibition of rat aminopeptidase N assessed as ACC fluorophore released after 30 mins using Alanine ACC as substrate
T1 sequence (whole entry): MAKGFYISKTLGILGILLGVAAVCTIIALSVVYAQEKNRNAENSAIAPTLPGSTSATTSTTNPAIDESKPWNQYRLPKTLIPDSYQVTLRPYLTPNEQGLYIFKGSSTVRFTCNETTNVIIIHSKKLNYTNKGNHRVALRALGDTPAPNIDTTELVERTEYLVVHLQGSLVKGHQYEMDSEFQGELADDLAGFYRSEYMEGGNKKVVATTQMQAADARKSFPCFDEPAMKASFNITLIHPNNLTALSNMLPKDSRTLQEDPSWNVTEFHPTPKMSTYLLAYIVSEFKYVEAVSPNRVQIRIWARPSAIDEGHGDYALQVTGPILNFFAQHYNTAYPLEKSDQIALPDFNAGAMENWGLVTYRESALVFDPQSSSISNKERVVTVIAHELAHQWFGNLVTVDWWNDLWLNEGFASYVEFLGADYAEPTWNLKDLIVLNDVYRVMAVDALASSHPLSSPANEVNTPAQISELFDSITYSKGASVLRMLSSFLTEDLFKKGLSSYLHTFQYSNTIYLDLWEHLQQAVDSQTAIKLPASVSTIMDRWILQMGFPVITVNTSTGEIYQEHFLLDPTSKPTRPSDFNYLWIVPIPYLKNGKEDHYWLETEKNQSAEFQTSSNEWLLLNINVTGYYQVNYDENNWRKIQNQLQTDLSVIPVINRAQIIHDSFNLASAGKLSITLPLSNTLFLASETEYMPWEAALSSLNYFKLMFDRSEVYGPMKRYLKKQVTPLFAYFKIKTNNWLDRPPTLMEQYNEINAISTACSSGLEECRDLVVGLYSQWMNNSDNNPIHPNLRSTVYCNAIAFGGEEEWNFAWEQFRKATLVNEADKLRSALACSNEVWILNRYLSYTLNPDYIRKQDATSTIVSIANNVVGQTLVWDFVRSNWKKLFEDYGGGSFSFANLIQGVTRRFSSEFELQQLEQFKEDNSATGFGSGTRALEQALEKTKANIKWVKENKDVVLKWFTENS
Summary of the method: (§1)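 Enzyme (0.45 nM) preincubated 30 min at 37 C with phosphinate inhibitor (eight concentrations) in 100 mM Tris-HCl pH 7.5 (buffer made at 20 C), final DMSO 1%. Ala-ACC added at 50 uM final. ACC release read continuously in kinetic mode, ex 355/em 460 nm. IC50 values are means of two experiments.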

[2] = target: T2, Aminopeptidase N (Sus scrofa) (UniProt P15145); test: Inhibition of pig aminopeptidase N assessed as ACC fluorophore released after 30 mins using Alanine ACC as substrate; summary of the method: as §1
T2 sequence (whole entry): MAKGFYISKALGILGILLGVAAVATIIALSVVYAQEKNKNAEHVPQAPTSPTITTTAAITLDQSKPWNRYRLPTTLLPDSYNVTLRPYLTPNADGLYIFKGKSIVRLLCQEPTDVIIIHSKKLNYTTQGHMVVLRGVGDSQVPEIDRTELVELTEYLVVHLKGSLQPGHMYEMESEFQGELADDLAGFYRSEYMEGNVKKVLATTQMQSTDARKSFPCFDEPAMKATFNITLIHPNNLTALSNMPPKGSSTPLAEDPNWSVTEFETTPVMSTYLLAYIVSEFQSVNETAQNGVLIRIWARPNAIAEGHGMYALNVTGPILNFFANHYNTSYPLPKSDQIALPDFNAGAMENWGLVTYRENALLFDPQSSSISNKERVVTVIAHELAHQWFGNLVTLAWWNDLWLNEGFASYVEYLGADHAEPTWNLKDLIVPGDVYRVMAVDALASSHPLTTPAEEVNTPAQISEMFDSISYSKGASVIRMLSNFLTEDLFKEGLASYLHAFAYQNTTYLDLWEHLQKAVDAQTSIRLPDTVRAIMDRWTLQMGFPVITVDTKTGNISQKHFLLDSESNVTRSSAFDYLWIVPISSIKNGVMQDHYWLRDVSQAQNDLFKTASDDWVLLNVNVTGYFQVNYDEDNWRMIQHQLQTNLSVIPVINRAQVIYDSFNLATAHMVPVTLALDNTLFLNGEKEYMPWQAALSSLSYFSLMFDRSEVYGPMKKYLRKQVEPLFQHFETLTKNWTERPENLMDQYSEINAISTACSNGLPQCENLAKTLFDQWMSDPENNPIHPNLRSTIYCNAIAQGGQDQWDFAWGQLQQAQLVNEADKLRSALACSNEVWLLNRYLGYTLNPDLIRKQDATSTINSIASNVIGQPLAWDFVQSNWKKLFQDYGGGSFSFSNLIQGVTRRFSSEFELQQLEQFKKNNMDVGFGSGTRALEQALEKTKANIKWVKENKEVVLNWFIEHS

[3] = Selectivity ratio of IC50 for pig aminopeptidase N to the IC50 for human aminopeptidase N
[4] = Selectivity ratio of IC50 for rat aminopeptidase N to the IC50 for human aminopeptidase N

IC50 [1]: > 20 µM
IC50 [2]: > 20 µM
Compound: CCOC(=O)c1ccc(CNC(=S)P(=O)(O)C(C)N)cc1 (centres undefined)

IC50 [1]: > 20 µM
IC50 [2]: > 20 µM
Compound: CCCC(N)P(=O)(O)C(=S)NCc1ccc(C(=O)O)cc1 (centres undefined)

IC50 [1]: 1.1 µM
IC50 [2]: 0.62 µM
Compound: CCCCC(N)P(=O)(O)C(=S)NCc1ccccc1 (centres undefined)

IC50 [1]: 2.5 µM
IC50 [2]: 2.3 µM
Compound: NC(CCc1ccccc1)P(=O)(O)C(=S)NCc1ccccc1 (centres undefined)

IC50 [1]: > 20 µM
IC50 [2]: > 20 µM
Compound: COC(=O)c1ccccc1CNC(=S)P(=O)(O)C(N)CC(C)C (centres undefined)

IC50 [1]: 0.62 µM
IC50 [2]: 0.25 µM
Compound: CCCCC(N)P(=O)(O)C(=S)NCCc1ccccc1 (centres undefined)

IC50 [1]: 5.4 µM
IC50 [2]: 4.2 µM
Compound: CC(C)CC(N)P(=O)(O)C(=S)NCCc1ccccc1 (centres undefined)

IC50 [1]: > 20 µM
IC50 [2]: > 20 µM
Compound: CCCCC(N)P(=O)(O)C(=S)NCC(=O)OCc1ccccc1 (centres undefined)

IC50 [1]: 1.05 µM
IC50 [2]: 0.46 µM
Compound: CCCCC(N)P(=O)(O)C(=S)NCc1ccc(OC)cc1 (centres undefined)

IC50 [1]: 1.65 µM
IC50 [2]: 1.55 µM
Compound: CSCCCNC(=S)P(=O)(O)C(N)CCc1ccccc1 (centres undefined)

IC50 [1]: 2.45 µM
IC50 [2]: 2.15 µM
Compound: CCCC(N)P(=O)(O)C(=S)NCc1ccc(OC)cc1 (centres undefined)

IC50 [1]: > 20 µM
IC50 [2]: > 20 µM
Compound: CCCC(N)P(=O)(O)C(=S)NCc1ccccc1C(=O)OC (centres undefined)

IC50 [1]: 2.65 µM
Ratio IC50 [3]: 4
IC50 [2]: 2.65 µM
Ratio IC50 [4]: 4
Compound: COc1ccc(CNC(=S)P(=O)(O)C(N)CCc2ccccc2)cc1 (centres undefined)

IC50 [1]: 2.1 µM
IC50 [2]: 1.6 µM
Compound: CCCC(N)P(=O)(O)C(=S)NCc1ccccc1 (centres undefined)

IC50 [1]: > 20 µM
IC50 [2]: > 20 µM
Compound: CCOC(=O)c1ccc(CNC(=S)P(=O)(O)C(N)CCc2ccccc2)cc1 (centres undefined)

IC50 [1]: > 20 µM
IC50 [2]: > 20 µM
Compound: COc1ccc(CNC(=S)P(=O)(O)C(C)N)cc1 (centres undefined)

IC50 [1]: 5.1 µM
IC50 [2]: 2.8 µM
Compound: CC(C)CC(N)P(=O)(O)C(=S)NCc1ccccc1 (centres undefined)

IC50 [1]: 2.55 µM
IC50 [2]: 1.35 µM
Compound: CCCC(N)P(=O)(O)C(=S)NCCc1ccccc1 (centres undefined)

IC50 [1]: 1.45 µM
IC50 [2]: 1.9 µM
Compound: CC(N)P(=O)(O)C(=S)NCc1ccccc1 (centres undefined)

IC50 [1]: 1.35 µM
IC50 [2]: 1.45 µM
Compound: CCCNC(=S)P(=O)(O)C(N)CCc1ccccc1 (centres undefined)

IC50 [1]: > 20 µM
IC50 [2]: > 20 µM
Compound: CCCCC(N)P(=O)(O)C(=S)NCc1ccccc1C(=O)OC (centres undefined)

IC50 [1]: > 20 µM
IC50 [2]: > 20 µM
Compound: CCCC(N)P(=O)(O)C(=S)NCc1ccc(C(=O)OCC)cc1 (centres undefined)

The next lines start with the molecule.

Compound: CSCCCNC(=S)P(=O)(O)C(C)N (centres undefined)
IC50 [1]: 3.45 µM
IC50 [2]: 2.45 µM

Compound: CCCCC(N)P(=O)(O)C(O)CCc1ccccc1 (centres undefined)
IC50 [1]: 0.52 µM
IC50 [2]: 0.21 µM

Compound: CCCC(N)P(=O)(O)C(O)Cc1ccccc1 (centres undefined)
IC50 [1]: 1.2 µM
IC50 [2]: 0.95 µM

Compound: CCCC(N)P(=O)(O)C(=S)NCCCSC (centres undefined)
IC50 [1]: 1.45 µM
IC50 [2]: 1.95 µM

Compound: CCCCCCNC(=S)P(=O)(O)C(N)C(C)C (centres undefined)
IC50 [1]: 5.05 µM
IC50 [2]: 1.7 µM

Compound: CC(O)P(=O)(O)C(N)c1ccccc1 (centres undefined)
IC50 [1]: 15.2 µM
IC50 [2]: 48 µM

Compound: CC(C)CC(O)P(=O)(O)C(N)c1ccccc1 (centres undefined)
IC50 [1]: 4.7 µM
IC50 [2]: 12 µM

Compound: CC(C)c1ccc(C(O)P(=O)(O)C(C)N)cc1 (centres undefined)
IC50 [1]: 3.5 µM
IC50 [2]: 1.2 µM

Compound: CNC(=S)P(=O)(O)C(N)C(C)C (centres undefined)
IC50 [1]: 21.4 µM
IC50 [2]: 10.2 µM

Compound: CNC(=S)P(=O)(O)C(N)CC(C)C (centres undefined)
IC50 [1]: 10.8 µM
IC50 [2]: > 20 µM

Compound: CCCCCCNC(=S)P(=O)(O)C(N)CC(C)C (centres undefined)
IC50 [1]: 1.7 µM
IC50 [2]: 1.4 µM

Compound: NC(c1ccccc1)P(=O)(O)C(O)c1ccccc1 (centres undefined)
IC50 [1]: 0.46 µM
IC50 [2]: 0.55 µM

Compound: NC(c1ccccc1)P(=O)(O)C(O)CCc1ccccc1 (centres undefined)
IC50 [1]: 2.2 µM
IC50 [2]: 0.24 µM

Compound: CCCCC(N)P(=O)(O)C(=S)NCCCSC (centres undefined)
IC50 [1]: 0.61 µM
IC50 [2]: 0.36 µM

Compound: CCCCC(N)P(=O)(O)C(O)C(C)c1ccccc1 (centres undefined)
IC50 [1]: 0.46 µM
IC50 [2]: 0.22 µM

Compound: CC(C)C(N)P(=O)(O)C(O)CCc1ccccc1 (centres undefined)
IC50 [1]: 1.1 µM
IC50 [2]: 0.5 µM

Compound: NC(CCc1ccccc1)P(=O)(O)C(O)CCc1ccccc1 (centres undefined)
IC50 [1]: 0.4 µM
IC50 [2]: 0.22 µM

Compound: CCCCC(N)P(=O)(O)C(O)c1ccc(O)cc1 (centres undefined)
IC50 [1]: 6.2 µM
IC50 [2]: 5.8 µM

Compound: CC(C)CNC(=S)P(=O)(O)C(N)C(C)C (centres undefined)
IC50 [1]: 8.95 µM
IC50 [2]: 4.8 µM

Compound: NC(Cc1ccccc1)P(=O)(O)C(O)CCc1ccccc1 (centres undefined)
IC50 [1]: 1.6 µM
IC50 [2]: 0.66 µM

Compound: CC(C)CC(N)P(=O)(O)C(O)CCc1ccccc1 (centres undefined)
IC50 [1]: 0.92 µM
IC50 [2]: 1 µM

Compound: CCC(N)P(=O)(O)C(O)CCc1ccccc1 (centres undefined)
IC50 [1]: 2.4 µM
IC50 [2]: 1.3 µM

Compound: CC(N)P(=O)(O)C(=S)NCCc1ccccc1 (centres undefined)
IC50 [1]: 8.7 µM
IC50 [2]: 5.2 µM

Compound: CCC(N)P(=O)(O)C(=S)NCCCSC (centres undefined)
IC50 [1]: 2.5 µM
IC50 [2]: 1.65 µM
